Test results as given in ChEMBL document CHEMBL4725283, “Selective Peptidomimetic Inhibitors of NTMT1/2: Rational Design, Synthesis, Characterization, and Crystallographic Studies” (J Med Chem, 2020).
Activity calls are given as the source filed them. No cut-off for these calls is given here.

What was measured:
[1] = Drug penetration in human HCT116 cells at 100 uM by MALDI-MS analysis; type: ADME, cell-based; details: hct-116, 100 µM
How it was run: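 HCT116 cells in McCoy's 5A with 10% FBS and 1% antibiotic-antimycotic, seeded at 0.1 × 10^6 cells/mL in 24-well plates and held overnight at 37 °C, 5% CO2. Compound added for the specified time, with TAT peptide as control. Cells washed three times with PBS, lysed by two snap-freezes in liquid nitrogen, and the lysate checked for compound by MALDI with DHB matrix.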

Homo sapiens [2] = species on record: Homo sapiens; assay: Selectivity for human NTMT1 over human SMYD2 at 100 uM
How it was run: (§1)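 Panel of 41 PKMTs, PRMTs, DNMTs and NTMT1/2, tested at 100 µM compound in duplicate (n=2).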

Homo sapiens [3] = species on record: Homo sapiens; assay: Selectivity for human NTMT1 over human DNMT3a at 100 uM; how it was run: as §1
Homo sapiens [4] = species on record: Homo sapiens; assay: Selectivity for human NTMT2 over human PRDMT5 at 100 uM
How it was run: (§2)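 Single-point panel screen against 41 PKMTs, PRMTs, DNMTs and NTMT1/2. Each compound was tested at 100 µM, in duplicate (n=2).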

[5] = biological target: T1, N-terminal Xaa-Pro-Lys N-methyltransferase 1 (Homo sapiens) (UniProt Q9BV86); assay: Competitive inhibition of recombinant human full-length His6-tagged NTMT1 (1 to 222 residues) expressed in Escherichia coli BL21-CodonPlus(DE3)-RIL competent cells pre-incubated for 10 mins in presence of fixed SAM and SAHH before varying levels of RCC1-6 addition and measured after 15 mins by fluorescence based SAHH-coupled assay; details: time 25.0 min
T1 sequence (whole entry): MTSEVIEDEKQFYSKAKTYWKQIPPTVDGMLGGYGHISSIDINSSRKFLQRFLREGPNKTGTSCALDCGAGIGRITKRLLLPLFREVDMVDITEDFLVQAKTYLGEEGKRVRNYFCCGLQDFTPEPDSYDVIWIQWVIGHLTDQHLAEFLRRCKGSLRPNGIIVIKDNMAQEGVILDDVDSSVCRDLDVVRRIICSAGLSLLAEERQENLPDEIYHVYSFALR
How it was run: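 After 10 min at 37 °C, started with RCC1-6 at 0.5, 1, 1.5, 2, 4 or 8 µM. Read Ex 370/Em 500 nm for 15 min at 37 °C. Triplicate IC50 at each level plotted against [RCC1-6]/Km.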

Homo sapiens [6] = species on record: Homo sapiens; assay: Selectivity for human NTMT1 over human NSD2 E1099K mutant at 100 uM; how it was run: as §1
Homo sapiens [7] = species on record: Homo sapiens; assay: Selectivity for human NTMT1 over human SET1b complex at 100 uM; how it was run: as §1
Homo sapiens [8] = species on record: Homo sapiens; assay: Selectivity for human NTMT1 over human PRDMT4 at 100 uM; how it was run: as §1
Homo sapiens [9] = species on record: Homo sapiens; assay: Selectivity for human NTMT1 over human PRDMT3 at 100 uM; how it was run: as §1
Homo sapiens [10] = species on record: Homo sapiens; assay: Selectivity for human NTMT2 over human PRDMT8 at 100 uM; how it was run: as §2
Homo sapiens [11] = species on record: Homo sapiens; assay: Selectivity for human NTMT1 over human DOT1L at 100 uM; how it was run: as §1
Homo sapiens [12] = species on record: Homo sapiens; assay: Selectivity for human NTMT1 over human PRDMT7 at 100 uM; how it was run: as §1
Homo sapiens [13] = species on record: Homo sapiens; assay: Selectivity for human NTMT1 over human DNMT3b at 100 uM; how it was run: as §1
Homo sapiens [14] = species on record: Homo sapiens; assay: Selectivity for human NTMT2 over human SET7/9 at 100 uM; how it was run: as §2
Homo sapiens [15] = species on record: Homo sapiens; assay: Selectivity for human NTMT1 over human NSD3 at 100 uM; how it was run: as §1
[16] = biological target: Protein arginine N-methyltransferase 1 (Rattus norvegicus, UniProt Q63009); assay: Inhibition of rat His6-tagged PRMT1 expressed in Escherichia coli BL21(DE3) using H4-21 peptide as substrate preincubated for 10 mins in presence of SAM followed by substrate addition by fluorescence assay
Protein arginine N-methyltransferase 1, sequence (Q63009 whole entry): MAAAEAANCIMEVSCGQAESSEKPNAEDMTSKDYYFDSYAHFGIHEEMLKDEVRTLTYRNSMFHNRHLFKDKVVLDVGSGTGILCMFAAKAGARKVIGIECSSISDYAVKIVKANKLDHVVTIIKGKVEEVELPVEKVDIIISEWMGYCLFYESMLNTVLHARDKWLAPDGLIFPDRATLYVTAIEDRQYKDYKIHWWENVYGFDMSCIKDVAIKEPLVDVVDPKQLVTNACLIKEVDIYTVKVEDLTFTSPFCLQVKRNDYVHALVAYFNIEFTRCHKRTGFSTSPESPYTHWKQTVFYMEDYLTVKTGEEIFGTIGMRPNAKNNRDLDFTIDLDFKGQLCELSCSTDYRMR

Homo sapiens [17] = species on record: Homo sapiens; assay: Selectivity for human NTMT1 over human PRDM9 at 100 uM; how it was run: as §1
Homo sapiens [18] = species on record: Homo sapiens; assay: Selectivity for human NTMT2 over human SUV39H1 at 100 uM; how it was run: as §2
Homo sapiens [19] = species on record: Homo sapiens; assay: Selectivity for human NTMT1 over human SUV420H1TV2 at 100 uM; how it was run: as §2
[20] = biological target: T1, N-terminal Xaa-Pro-Lys N-methyltransferase 1 (Homo sapiens); assay: Substrate activity at recombinant human full-length His6-tagged NTMT1 (1 to 222 residues) expressed in Escherichia coli BL21-CodonPlus(DE3)-RIL competent cells by MALDI-MS analysis
[21] = biological target: T2, N-terminal Xaa-Pro-Lys N-methyltransferase 1 (Homo sapiens, UniProt Q9BV86); assay: Binding affinity to recombinant human full-length His6-tagged NTMT1 (1 to 222 residues) by ITC assay
T2 sequence (Q9BV86 whole entry): T1 sequence (whole entry)
How it was run: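 ITC at 25 °C. Purified protein (NTMT1 for line 1, NTMT2 for line 2) in 20 mM Tris-HCl pH 7.5, 150 mM NaCl, 0.5 mM TCEP at 30–50 µM final. Compound at 0.5–1 mM in the same buffer, titrated in as 26 injections of 10 µl, 180 s apart, reference power 15 µcal/sec.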

Homo sapiens [22] = species on record: Homo sapiens; assay: Selectivity for human NTMT2 over human NSD2 T1150A mutant at 100 uM; how it was run: as §2
Homo sapiens [23] = species on record: Homo sapiens; assay: Selectivity for human NTMT1 over GST-tagged human METTL21A at 100 uM; how it was run: as §1
Homo sapiens [24] = species on record: Homo sapiens; assay: Selectivity for human NTMT1 over human NSD2 T1150A mutant at 100 uM; how it was run: as §1
Homo sapiens [25] = species on record: Homo sapiens; assay: Selectivity for human NTMT2 over human GLP at 100 uM; how it was run: as §2
Homo sapiens [26] = species on record: Homo sapiens; assay: Selectivity for human NTMT2 over human ASH1L at 100 uM; how it was run: as §2

Question: For `N=C(N)NCCC[C@H](NC(=O)[C@H](CCCCN)NC(=O)[C@@H]1CCCN1C(=O)Cc1ccc(O)cc1)C(N)=O`, which Drug uptake [1] is on record?
Answer: Not Active

Question: And the Selectivity ratio (Homo sapiens [2])?
Answer: > 100

Question: What about the Selectivity ratio (Homo sapiens [3]) of the same compound?
Answer: > 100

Question: What about the Selectivity ratio (Homo sapiens [4]) of the same compound?
Answer: > 100

Question: And the inhibition [5]?
Answer: Active

Question: What about the Selectivity ratio (Homo sapiens [6]) of the same compound?
Answer: > 100

Question: And the Selectivity ratio (Homo sapiens [7])?
Answer: > 100

Question: And the Selectivity ratio (Homo sapiens [8])?
Answer: > 100

Question: And the Selectivity ratio (Homo sapiens [9])?
Answer: > 100

Question: And the Selectivity ratio (Homo sapiens [10])?
Answer: > 100

Question: What about the Selectivity ratio (Homo sapiens [11]) of the same compound?
Answer: > 100

Question: And the Selectivity ratio (Homo sapiens [12])?
Answer: > 100

Question: What about the Selectivity ratio (Homo sapiens [13]) of the same compound?
Answer: > 100

Question: And the Selectivity ratio (Homo sapiens [14])?
Answer: > 100

Question: What about the Selectivity ratio (Homo sapiens [15]) of the same compound?
Answer: > 100

Question: What about the IC50 [16] of the same compound?
Answer: > 100 µM

Question: And the Selectivity ratio (Homo sapiens [17])?
Answer: > 100

Question: What about the Selectivity ratio (Homo sapiens [18]) of the same compound?
Answer: > 100

Question: What about the Selectivity ratio (Homo sapiens [19]) of the same compound?
Answer: > 100

Question: And the Activity [20]?
Answer: inactive

Question: What about the Kd [21] of the same compound?
Answer: 3 µM

Question: And the Selectivity ratio (Homo sapiens [22])?
Answer: > 100

Question: And the Selectivity ratio (Homo sapiens [23])?
Answer: > 100

Question: What about the Selectivity ratio (Homo sapiens [24]) of the same compound?
Answer: > 100

Question: And the Selectivity ratio (Homo sapiens [25])?
Answer: > 100

Question: And the Selectivity ratio (Homo sapiens [26])?
Answer: > 100
